Laboratory results as given in ChEMBL document CHEMBL5724801, “EUbOPEN Chemogenomics Library - Multiplex” (2024).
Where “and” joins values, the source holds several entries; their conditions need not be identical. Equal entries are not always repeated.

Test system: Fibroblast
Assay: Multiplex assay against human fibroblast
Type: toxicity, cell-based
How it was run: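 Hoechst33342, BioTracker Green Microtubule Cytoskeleton Dye, MitoTracker Red and Annexin V Alexa Fluor 680 were added to live cells at seeding, and imaging on a CQ1 microscope at 37°C and 5% CO2 followed compound addition. Gating by CellPathfinder machine learning separated cells into Hoechst high-intensity objects or normal cells, then normal cells into healthy, pyknosed or fragmented nuclei, then pyknosed cells into mitotic or apoptotic. Per cents of healthy-nucleus cells are reported for the tubulin, mitochondrial-mass and membrane-permeability phenotypes.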

[1] = 12 h, 1 µM, compound concentration 1 uM
[2] = 12 h, 10 µM, compound concentration 10 uM
[3] = 24 h, 1 µM, compound concentration 1 uM
[4] = 24 h, 10 µM, compound concentration 10 uM
[5] = 48 h, 1 µM, compound concentration 1 uM
[6] = 48 h, 10 µM, compound concentration 10 uM

## CC(C)(C)c1ccc(CSc2cnn(C(C)(C)C)c(=O)c2Cl)cc1 [PYRIDABEN]
[1]
  Population Apoptotic (%): 46% and 44%
  Population Fragmented Nuclei (%): 15% and 27%
  Population Healthy Nuclei (%): 66% and 47%
  Population Hoechst High Intensity Objects (%): 1% and 4%
  Population Membrane Permeable-Phenotype (%): 3% and 12%
  Population Mitochondria Different-Phenotype (%): 1% and 7%
  Population Mitotic Cells (%): 53% and 55%
  Population Normal (%): 98% and 95%
  Population Pyknosed Nuclei (%): 17% and 25%
  Population Tubulin-Different-Phenotype (%): 28% and 57%
  Total Cell Count: 148 and 142
[2]
  Population Apoptotic (%): 25% and 47%
  Population Fragmented Nuclei (%): 11% and 25%
  Population Healthy Nuclei (%): 68% and 49%
  Population Hoechst High Intensity Objects (%): 4% and 1%
  Population Membrane Permeable-Phenotype (%): 2% and 12%
  Population Mitochondria Different-Phenotype (%): 5% and 4%
  Population Mitotic Cells (%): 74% and 52%
  Population Normal (%): 95% and 98%
  Population Pyknosed Nuclei (%): 20% and 25%
  Population Tubulin-Different-Phenotype (%): 35% and 54%
  Total Cell Count: 139 and 136
[3]
  Population Apoptotic (%): 35% and 36%
  Population Fragmented Nuclei (%): 17% and 30%
  Population Healthy Nuclei (%): 71% and 48%
  Population Hoechst High Intensity Objects (%): 0% and 4%
  Population Membrane Permeable-Phenotype (%): 0% and 7%
  Population Mitochondria Different-Phenotype (%): 2% and 8%
  Population Mitotic Cells (%): 64% and 63%
  Population Normal (%): 99% and 95%
  Population Pyknosed Nuclei (%): 11% and 21%
  Population Tubulin-Different-Phenotype (%): 20% and 50%
  Total Cell Count: 148
[4]
  Population Apoptotic (%): 56% and 54%
  Population Fragmented Nuclei (%): 13% and 28%
  Population Healthy Nuclei (%): 62% and 48%
  Population Hoechst High Intensity Objects (%): 2% and 0%
  Population Membrane Permeable-Phenotype (%): 1% and 9%
  Population Mitochondria Different-Phenotype (%): 7% and 9%
  Population Mitotic Cells (%): 43% and 45%
  Population Normal (%): 97% and 99%
  Population Pyknosed Nuclei (%): 23% and 22%
  Population Tubulin-Different-Phenotype (%): 40% and 53%
  Total Cell Count: 139 and 136
[5]
  Population Apoptotic (%): 50% and 45%
  Population Fragmented Nuclei (%): 27% and 43%
  Population Healthy Nuclei (%): 62% and 41%
  Population Hoechst High Intensity Objects (%): 1% and 4%
  Population Membrane Permeable-Phenotype (%): 0% and 6%
  Population Mitotic Cells (%): 50% and 54%
  Population Normal (%): 98% and 95%
  Population Pyknosed Nuclei (%): 9% and 15%
  Population Tubulin-Different-Phenotype (%): 28% and 63%
  Total Cell Count: 164 and 153
[6]
  Population Apoptotic (%): 72% and 63%
  Population Fragmented Nuclei (%): 19% and 36%
  Population Healthy Nuclei (%): 62% and 48%
  Population Hoechst High Intensity Objects (%): 4% and 5%
  Population Membrane Permeable-Phenotype (%): 0% and 8%
  Population Mitochondria Different-Phenotype (%): 8% and 10%
  Population Mitotic Cells (%): 28% and 36%
  Population Normal (%): 95% and 94%
  Population Pyknosed Nuclei (%): 18% and 15%
  Population Tubulin-Different-Phenotype (%): 49% and 58%
  Total Cell Count: 143 and 131
